Read-outs that look alike come from different tables or passages of the source.
Tests used:
[1] = Plasma pharmacokinetics of TSU-68; type: in vivo, human (Japanese patients); details: for AUC(0-t) / Cmax / half-life / Tmax: human, oral
[2] = Urinary excretion of TSU-68; type: in vivo, human (Japanese patients); details: any dose level
How it was run: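 Dosing was once daily on days 1 and 29 and bid on days 2–28. Drug measured by validated HPLC-UV (LLOQ 0.1 μg/mL). Excretion expressed as percentage of dose.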

advanced solid tumors = assay: Antitumor effect; type: in vivo, human (Japanese patients)
How it was run: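 Tumours measured before treatment and at 4 weeks, scored by Japan Society for Cancer Therapy (WHO-based) criteria. PR: ≥50% shrinkage held ≥4 weeks. NC: <50% shrinkage or ≤25% enlargement held ≥4 weeks. PD: ≥25% enlargement or new lesions. Tumour-type-related markers measured before therapy. Patients with progression were taken off study.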

[3] = system: plasma VEGF, E-selectin, tPA, VCAM-1, PAI-1, urine VEGF; assay: Angiogenesis-related biomarkers in plasma and urine; type: in vivo, human (Japanese patients); details: 14 patients
Caucasian patients = details: cited from earlier work
[4] = system: liver cytochrome P450, CYP1A1/2; details: non-clinical studies; cited from earlier work
tumor xenograft explants = details: athymic mice, many types of tumor; cited from earlier work
[5] = published clinical result; cited from earlier work

Structure (SMILES): Cc1[nH]c(/C=C2\C(=O)Nc3ccccc32)c(C)c1CCC(=O)O [TSU-68, (Z)-3-[2,4-dimethyl-5-(2-oxo-1,2-dihydro-indol-3-ylidenemethyl)-1H-pyrrol-3-yl]-propionic acid]
- time to reach Cmax ([1]; after the first dose, plasma): ~ 2.5 h
- AUC(0-t) ([1]; plasma, 200 mg/m2, AUC0–t, 200 mg/m^2, Day 1, 3 patients, plasma): 45600 ± 21000 ng·h/mL
- AUC(0-t) ([1]; plasma, 200 mg/m2, AUC0–t, 200 mg/m^2, Day 8, 3 patients, plasma): 20600 ± 6200 ng·h/mL
- AUC(0-t) ([1]; plasma, 200 mg/m2, AUC0–t, 200 mg/m^2, Day 29, 3 patients, plasma): 21200 ± 9500 ng·h/mL
- Cmax ([1]; plasma, 200 mg/m2, Cmax, 200 mg/m^2, Day 1, 3 patients, plasma): 10600 ± 6040 ng/mL
- Cmax ([1]; plasma, 200 mg/m2, Cmax, 200 mg/m^2, Day 8, 3 patients, plasma): 6670 ± 3700 ng/mL
- Cmax ([1]; plasma, 200 mg/m2, Cmax, 200 mg/m^2, Day 29, 3 patients, plasma): 6350 ± 3780 ng/mL
- half-life ([1]; plasma, 200 mg/m2, T1/2, 200 mg/m^2, Day 1, 3 patients, plasma): 8.03 ± 3.82 h
- half-life ([1]; plasma, 200 mg/m2, T1/2, 200 mg/m^2, Day 8, 3 patients, plasma): 4.8 ± 2.14 h
- half-life ([1]; plasma, 200 mg/m2, T1/2, 200 mg/m^2, Day 29, 3 patients, plasma): 3.59 ± 1.71 h
- Tmax ([1]; plasma, 200 mg/m2, Tmax, 200 mg/m^2, Day 1, 3 patients, plasma): 2.3 ± 1.5 h
- Tmax ([1]; plasma, 200 mg/m2, Tmax, 200 mg/m^2, Day 8, 3 patients, plasma): 1.7 ± 0.3 h
- Tmax ([1]; plasma, 200 mg/m2, Tmax, 200 mg/m^2, Day 29, 3 patients, plasma): 1.7 ± 0.8 h
- AUC(0-t) ([1]; plasma, 400 mg/m2, AUC0–t, 400 mg/m^2, Day 1, 3 patients, plasma): 58200 ± 16800 ng·h/mL
- AUC(0-t) ([1]; plasma, 400 mg/m2, AUC0–t, 400 mg/m^2, Day 8, 3 patients, plasma): 25000 ± 9400 ng·h/mL
- AUC(0-t) ([1]; plasma, 400 mg/m2, AUC0–t, 400 mg/m^2, Day 29, 2 patients, plasma): 22900 ng·h/mL
- Cmax ([1]; plasma, 400 mg/m2, Cmax, 400 mg/m^2, Day 1, 3 patients, plasma): 11700 ± 3810 ng/mL
- Cmax ([1]; plasma, 400 mg/m2, Cmax, 400 mg/m^2, Day 8, 3 patients, plasma): 7210 ± 1060 ng/mL
- Cmax ([1]; plasma, 400 mg/m2, Cmax, 400 mg/m^2, Day 29, 2 patients, plasma): 6350 ng/mL
- half-life ([1]; plasma, 400 mg/m2, T1/2, 400 mg/m^2, Day 1, 3 patients, plasma): 7.89 ± 4.04 h
- half-life ([1]; plasma, 400 mg/m2, T1/2, 400 mg/m^2, Day 8, 3 patients, plasma): 3.53 ± 0.43 h
- half-life ([1]; plasma, 400 mg/m2, T1/2, 400 mg/m^2, Day 29, 2 patients, plasma): 5.36 h
- Tmax ([1]; plasma, 400 mg/m2, Tmax, 400 mg/m^2, Day 1, 3 patients, plasma): 2.5 ± 1.3 h
- Tmax ([1]; plasma, 400 mg/m2, Tmax, 400 mg/m^2, Day 8, 3 patients, plasma): 1.8 ± 0.3 h
- Tmax ([1]; plasma, 400 mg/m2, Tmax, 400 mg/m^2, Day 29, 2 patients, plasma): 1 h
- AUC(0-t) ([1]; plasma, 800 mg/m2, AUC0–t, 800 mg/m^2, Day 1, 6 patients, plasma): 83300 ± 32700 ng·h/mL
- AUC(0-t) ([1]; plasma, 800 mg/m2, AUC0–t, 800 mg/m^2, Day 8, 5 patients, plasma): 44600 ± 17300 ng·h/mL
- AUC(0-t) ([1]; plasma, 800 mg/m2, AUC0–t, 800 mg/m^2, Day 29, 4 patients, plasma): 30000 ± 16700 ng·h/mL
- Cmax ([1]; plasma, 800 mg/m2, Cmax, 800 mg/m^2, Day 1, 6 patients, plasma): 14600 ± 5650 ng/mL
- Cmax ([1]; plasma, 800 mg/m2, Cmax, 800 mg/m^2, Day 8, 5 patients, plasma): 10600 ± 1830 ng/mL
- Cmax ([1]; plasma, 800 mg/m2, Cmax, 800 mg/m^2, Day 29, 4 patients, plasma): 10700 ± 4690 ng/mL
- half-life ([1]; plasma, 800 mg/m2, T1/2, 800 mg/m^2, Day 1, 6 patients, plasma): 9.93 ± 6.01 h
- half-life ([1]; plasma, 800 mg/m2, T1/2, 800 mg/m^2, Day 8, 5 patients, plasma): 4.31 ± 2.72 h
- half-life ([1]; plasma, 800 mg/m2, T1/2, 800 mg/m^2, Day 29, 4 patients, plasma): 4.37 ± 4.05 h
- Tmax ([1]; plasma, 800 mg/m2, Tmax, 800 mg/m^2, Day 1, 6 patients, plasma): 2.8 ± 1.1 h
- Tmax ([1]; plasma, 800 mg/m2, Tmax, 800 mg/m^2, Day 8, 5 patients, plasma): 1.5 ± 0.4 h
- Tmax ([1]; plasma, 800 mg/m2, Tmax, 800 mg/m^2, Day 29, 4 patients, plasma): 2.1 ± 0.3 h
- Cmax ([1]; plasma, 1200 mg/m^2, Cmax, 1,200 mg/m^2, Day 1, 3 patients, plasma): 16000 ± 1910 ng/mL
- Cmax ([1]; plasma, 1200 mg/m^2, Cmax, 1,200 mg/m^2, Day 8, 3 patients, plasma): 8150 ± 4220 ng/mL
- Cmax ([1]; plasma, 1200 mg/m^2, Cmax, 1,200 mg/m^2, Day 29, 3 patients, plasma): 6710 ± 884 ng/mL
- half-life ([1]; plasma, 1200 mg/m^2, T1/2, 1,200 mg/m^2, Day 1, 3 patients, plasma): 8.33 ± 4.65 h
- half-life ([1]; plasma, 1200 mg/m^2, T1/2, 1,200 mg/m^2, Day 8, 3 patients, plasma): 2.78 ± 0.9 h
- half-life ([1]; plasma, 1200 mg/m^2, T1/2, 1,200 mg/m^2, Day 29, 3 patients, plasma): 4.84 ± 3.29 h
- Tmax ([1]; plasma, 1200 mg/m^2, Tmax, 1,200 mg/m^2, Day 1, 3 patients, plasma): 2.2 ± 0.8 h
- Tmax ([1]; plasma, 1200 mg/m^2, Tmax, 1,200 mg/m^2, Day 8, 3 patients, plasma): 1.8 ± 0.3 h
- Tmax ([1]; plasma, 1200 mg/m^2, Tmax, 1,200 mg/m^2, Day 29, 3 patients, plasma): 1.7 ± 0.3 h
- trough plasma level versus IC50 for VEGF and PDGF receptors cellular assay ([1]; steady-state exposure, 200 mg/m^2, IC50 from ref 16): above the IC50
- Urinary excretion of TSU-68 [2]: below 1 % of dose
- partial or complete responses (advanced solid tumors; 15 patients, 200-1,200 mg/m^2 bid): No partial or complete responses were seen
- patients with stable disease (advanced solid tumors; non-small cell lung cancer 2, thymoma 1, peritoneal sarcoma 1): Four
- change of plasma VEGF, E-selectin, tPA and VCAM-1 [3]: not changed substantially
- PAI-1, increase over the baseline ([3]; average): more than 20%
- urine VEGF, increase over the baseline ([3]; average): more than 20%
- PAI-1, average after treatment ([3]; baseline 24.3 ± 6.7 ng/ml): 29.5 ± 11.3 ng/mL
- urine VEGF, average after treatment ([3]; baseline 96.6 ± 62.4 pg/ml): 132.1 ± 93.6 pg/mL
- AUC (Caucasian patients; day 1, Caucasian patients): 70000 ng·h/mL
- AUC (Caucasian patients; day 28, Caucasian patients): 32000 ng·h/mL
- induction of liver cytochrome P450, CYP1A1/2 [4]: causes induction of liver cytochrome P450, CYP1A1/2
- antitumor activity against tumor xenograft explants (tumor xenograft explants): significant antitumor activity
- AUC on day 56 compared with day 28 [5]: similar

— paper PMC3082041 (Cancer Chemotherapy and Pharmacology, 2010)
